Laboratory results as given in ChEMBL document CHEMBL1130341, “Novel indole-2-carboxamide and cycloalkeno[1,2-b]indole derivatives. Structure-activity relationships for high inhibition of human LDL peroxidation” (J Med Chem, 1997).

What was measured:
[1] = Activity ratio versus Probucol in lipid peroxidation; format: functional
How it was run: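 LDL isolated by ultracentrifugation from pooled plasma of healthy normolipidemic human donors. Compounds were added in DMSO just before copper-induced oxidation (3 h, 24 °C). Ten concentrations from 10^-7 to 10^-3 M were tested in duplicate. Read-out was TBARS inhibition (Yagi method), and IC50 came from linear regression. Activity was expressed as a ratio versus probucol to correct for LDL batch variation.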

[2] = Tested for inhibition of copper induced lipid peroxidation in human low density lipoproteins (LDL); format: functional
How it was run: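 LDL isolated by ultracentrifugation from pooled plasma of healthy normolipidemic human donors. Oxidation driven by copper for 3 h at 24 °C. Compounds in DMSO added just before oxidation, at 10 concentrations from 10^-7 to 10^-3 M, in duplicate. TBARS measured by the Yagi method. IC50 by linear regression; also given as an activity ratio versus probucol.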

Endothelial cell = assay: Inhibitory concentration against 15-lipoxygenase, by inhibiting 15-HETE production by human umbilical vein endothelial cells (HUVEC) stimulated by calcium ionophore A 23187 at concentration of 10e-5 M.; format: cell-based
How it was run: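 HUVEC (isolated) preincubated 15 min at 37 °C with compound at 10^-5 M in DMSO, in triplicate; stimulated with calcium ionophore A 23187 (5 × 10^-6 M in DMSO).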

Rattus norvegicus = species: Rattus norvegicus; assay: Inhibitory concentration against KCL-induced rat thoracic contraction; format: functional
How it was run: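 Isolated rat aorta contracted with hyperpotassic solution (KCl 60 mM). Inhibition of contraction measured at eight concentrations, 10^-8 to 3 × 10^-5 M, each in duplicate, on two separate preparations. IC50 obtained from the concentration-response curve by linear regression. Flunarizine as reference.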

Bos taurus = species: Bos taurus; assay: Inhibitory concentration against protection of bovine endothelial cells against cytotoxicity of oxidised LDL; format: functional; settings: Endothelial cell
How it was run: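 Cells kept 48 h in the presence of oxidized LDL, washed twice with PBS. Viability read by MTT (250 µg mL^-1 in phenol red-free RPMI, 2 h, 37 °C), solubilized in DMSO, OD 540 nm, expressed as % of cells grown without oxidized LDL. Six concentrations, five assays each; IC50 by linear regression.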

SMILES	Ratio [1]	IC50 [2]	inhibition (Endothelial cell)	IC50 (Rattus norvegicus)	IC50 (Bos taurus)
CCCCCCN(C(=O)c1cc2cc(O)ccc2[nH]1)c1ccccc1	10	0.1 µM	–	–	–
CN(C(=O)c1cc2cc(O)ccc2n1C)c1cccc(C(F)(F)F)c1	0.5	1 µM	–	–	–
COc1cc(NC(=O)c2cc3cc(O)ccc3[nH]2)cc(OC)c1OC	3.8	0.8 µM	–	–	–
COc1ccc(CN2CCN(C(=O)c3cc4cc(O)ccc4[nH]3)CC2)c(OC)c1OC	1	5 µM	–	–	–
Cn1c2c(c3cc(O)ccc31)CCCCC2	–	0.1 µM	62%	–	–
CN(C(=O)c1cc2cc(O)ccc2n1C)c1cccc(Br)c1	2.5	0.8 µM	–	–	–
CN(C(=O)c1cc2cc(O)ccc2n1C)c1ccccc1	10	0.2 µM	–	–	–
CCCCCCCCN(C(=O)c1cc2cc(SCC)ccc2[nH]1)c1ccccc1	0.03	100 µM	–	–	–
Cn1c2c(c3cc(O)ccc31)CCCC2	3	0.6 µM	–	–	–
CN(C(=O)c1cc2cc(O)ccc2n1C)c1cccc(Cl)c1	> 20	< 0.1 µM	–	–	–
Cn1c(C(=O)Nc2cccc(Cl)c2)cc2cc(O)ccc21	0.8	1 µM	–	–	–
COc1ccc2[nH]c3c(c2c1)CCCC3	3	1 µM	–	–	–
CCSc1ccc2c(c1)c1c(n2C)CCCC1	0.1	20 µM	–	–	–
COc1cccc(N(C)C(=O)c2cc3cc(OC)ccc3n2C)c1	0.01	200 µM	–	–	–
CCCCCCCCN(C(=O)c1cc2cc(O)ccc2[nH]1)c1ccccc1	0.3	10 µM	–	–	–
Oc1ccc2[nH]c3c(c2c1)CCCCCC3	2	0.5 µM	–	–	–
COc1ccc2c(c1)cc(C(=O)N(C)c1ccccc1)n2C	0.02	90 µM	–	–	–
CC(C)(Sc1cc(C(C)(C)C)c(O)c(C(C)(C)C)c1)Sc1cc(C(C)(C)C)c(O)c(C(C)(C)C)c1 [PROBUCOL]	–	5 µM	–	–	–
O=C(Nc1ccccc1)c1cc2cc(O)ccc2[nH]1	3	1 µM	–	–	–
Cn1c(C(=O)Nc2ccccc2)cc2cc(O)ccc21	0.3	0.9 µM	–	–	–
CN(C(=O)c1cc2cc(O)ccc2[nH]1)c1ccccc1	1	1 µM	–	–	–
Cn1c(C(=O)N2CCN(C(c3ccc(F)cc3)c3ccc(F)cc3)CC2)cc2cc(O)ccc21	5	0.6 µM	–	1500 nM	140 nM
CCCCCCN(C(=O)c1cc2cc(O)ccc2n1C)c1ccccc1	5	0.2 µM	–	–	–
COc1ccc2[nH]c(C(=O)Nc3ccccc3)cc2c1	2.2	0.9 µM	–	–	–
COc1ccc2[nH]c(C(=O)N(C)c3ccccc3)cc2c1	< 0.001	> 1000 µM	–	–	–
Cn1c2c(c3cc(O)ccc31)CCCCCC2	10	0.1 µM	–	–	–
CCCCN(C(=O)c1cc2cc(O)ccc2n1C)c1ccccc1	3	1 µM	–	–	–
